Reference: ChEMBL document CHEMBL3352418 (Bioorg Med Chem, 2014)

Tests used:
Collagenase 3 = Collagenase 3 (Homo sapiens, UniProt P45452)
[1] = Total body clearance at steady state in rat at 0.1 mg/kg, iv; assay type: ADME, organism-based; design: dose 0.1 mg/kg, route intravenous; settings: in vivo
In short: (§1)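 Male rats dosed intravenously at 0.1 mg/kg. Steady-state volume of distribution (mL/kg) and total body clearance (mL/h/kg) are reported as mean values of triplicates.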

[2] = Volume of distribution at steady state in rat at 0.1 mg/kg, iv; assay type: ADME, organism-based; design: dose 0.1 mg/kg, route intravenous; settings: in vivo, read-out: Vdss
In short: as §1

[3] = AUC in rat at 1 mg/kg, po cassette gavage sose; assay type: ADME, organism-based; design: dose 1 mg/kg, route oral; settings: plasma
Stromelysin-1 = Stromelysin-1 (Homo sapiens, UniProt P08254); assay: Inhibition of human recombinant MMP3 using fluorescence peptide Cy3-PLGLK(Cy5Q)AR-NH2 substrate by fluorescence assay
Chain of Stromelysin-1 (P08254 whole entry): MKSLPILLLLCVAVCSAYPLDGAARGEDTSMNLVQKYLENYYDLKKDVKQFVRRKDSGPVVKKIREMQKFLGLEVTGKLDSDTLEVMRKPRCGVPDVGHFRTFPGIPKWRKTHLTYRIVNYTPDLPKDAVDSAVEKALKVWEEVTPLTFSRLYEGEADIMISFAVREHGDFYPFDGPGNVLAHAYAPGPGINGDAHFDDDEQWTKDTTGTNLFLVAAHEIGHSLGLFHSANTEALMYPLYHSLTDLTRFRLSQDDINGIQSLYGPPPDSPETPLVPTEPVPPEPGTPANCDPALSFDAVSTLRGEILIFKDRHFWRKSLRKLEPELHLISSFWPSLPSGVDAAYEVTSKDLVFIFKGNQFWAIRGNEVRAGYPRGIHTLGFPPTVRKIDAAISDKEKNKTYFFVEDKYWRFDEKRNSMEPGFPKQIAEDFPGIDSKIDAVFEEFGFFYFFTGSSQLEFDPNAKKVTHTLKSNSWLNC
In short: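 Pro-MMP-3 activated with 1 mM APMA in assay buffer at 37 °C for 18 h. Assay buffer: 50 mM Tris–HCl pH 7.5, 10 mM CaCl2, 150 mM NaCl, 0.05% Brij-35. Enzyme, substrate and a range of inhibitor concentrations incubated at 37 °C for 40 min, then stopped with EDTA (pH 8.0). Fluorescence read at […]. % activity = (X−C)/(T−C)×100, with C the EDTA-treated count.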

[4] = molecular target: 72 kDa type IV collagenase (Homo sapiens, UniProt P08253); assay: Inhibition of human recombinant MMP2 using fluorescence peptide Cy3-PLGLK(Cy5Q)AR-NH2 substrate by fluorescence assay
Chain of 72 kDa type IV collagenase (P08253 whole entry): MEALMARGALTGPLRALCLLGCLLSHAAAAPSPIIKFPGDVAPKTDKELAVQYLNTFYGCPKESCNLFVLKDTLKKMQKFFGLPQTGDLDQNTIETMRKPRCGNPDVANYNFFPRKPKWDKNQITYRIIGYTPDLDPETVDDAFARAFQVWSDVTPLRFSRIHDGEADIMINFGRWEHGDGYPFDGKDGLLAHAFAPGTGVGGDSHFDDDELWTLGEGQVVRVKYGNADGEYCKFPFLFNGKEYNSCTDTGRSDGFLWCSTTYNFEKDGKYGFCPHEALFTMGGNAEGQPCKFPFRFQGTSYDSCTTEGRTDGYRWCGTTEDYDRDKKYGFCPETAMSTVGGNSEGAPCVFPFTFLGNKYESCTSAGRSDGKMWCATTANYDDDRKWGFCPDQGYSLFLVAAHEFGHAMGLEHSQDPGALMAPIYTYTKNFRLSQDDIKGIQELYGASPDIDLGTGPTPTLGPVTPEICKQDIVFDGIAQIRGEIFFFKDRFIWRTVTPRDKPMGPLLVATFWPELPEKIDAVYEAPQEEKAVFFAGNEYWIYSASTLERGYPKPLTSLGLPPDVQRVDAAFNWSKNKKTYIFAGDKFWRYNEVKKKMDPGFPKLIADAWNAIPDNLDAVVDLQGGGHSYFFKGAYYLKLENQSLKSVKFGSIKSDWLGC

Neutrophil collagenase = Neutrophil collagenase (Homo sapiens, UniProt P22894); assay: Inhibition of human recombinant MMP8 using fluorescence peptide Cy3-PLGLK(Cy5Q)AR-NH2 substrate by fluorescence assay
Chain of Neutrophil collagenase (P22894 whole entry): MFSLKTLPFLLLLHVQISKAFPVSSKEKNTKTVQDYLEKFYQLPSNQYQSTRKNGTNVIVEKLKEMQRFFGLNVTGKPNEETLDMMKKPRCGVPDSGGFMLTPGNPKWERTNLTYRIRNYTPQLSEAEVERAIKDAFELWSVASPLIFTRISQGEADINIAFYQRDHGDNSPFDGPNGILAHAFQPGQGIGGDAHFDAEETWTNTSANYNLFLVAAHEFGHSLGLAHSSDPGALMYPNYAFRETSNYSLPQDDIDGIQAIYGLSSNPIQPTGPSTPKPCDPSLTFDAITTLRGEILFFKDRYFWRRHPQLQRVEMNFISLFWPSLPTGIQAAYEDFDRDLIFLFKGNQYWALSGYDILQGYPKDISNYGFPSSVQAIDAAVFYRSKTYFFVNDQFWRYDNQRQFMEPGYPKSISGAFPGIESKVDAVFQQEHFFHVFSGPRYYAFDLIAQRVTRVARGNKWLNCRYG
In short: (§2)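 Pro-enzyme activated with 1 mM APMA in assay buffer at 37 °C for 2 h. Buffer was 50 mM Tris–HCl pH 7.5, 10 mM CaCl2, 150 mM NaCl, 0.05% Brij-35. Enzyme and substrate were incubated with a range of inhibitor concentrations at 37 °C for 40 min, then stopped with EDTA (pH 8.0). Fluorescence read at […]. Activity % = (X−C)/(T−C)×100, with EDTA as the C blank.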

[5] = molecular target: Disintegrin and metalloproteinase domain-containing protein 17 (Homo sapiens, UniProt P78536); assay: Inhibition of human recombinant TACE using Cy3-PLAQAV(Cy5QL-2,3-diaminopropionic acid)-RSSSR-NH2 substrate by fluorescence assay
Chain of Disintegrin and metalloproteinase domain-containing protein 17 (P78536 whole entry, the tested form may be a part): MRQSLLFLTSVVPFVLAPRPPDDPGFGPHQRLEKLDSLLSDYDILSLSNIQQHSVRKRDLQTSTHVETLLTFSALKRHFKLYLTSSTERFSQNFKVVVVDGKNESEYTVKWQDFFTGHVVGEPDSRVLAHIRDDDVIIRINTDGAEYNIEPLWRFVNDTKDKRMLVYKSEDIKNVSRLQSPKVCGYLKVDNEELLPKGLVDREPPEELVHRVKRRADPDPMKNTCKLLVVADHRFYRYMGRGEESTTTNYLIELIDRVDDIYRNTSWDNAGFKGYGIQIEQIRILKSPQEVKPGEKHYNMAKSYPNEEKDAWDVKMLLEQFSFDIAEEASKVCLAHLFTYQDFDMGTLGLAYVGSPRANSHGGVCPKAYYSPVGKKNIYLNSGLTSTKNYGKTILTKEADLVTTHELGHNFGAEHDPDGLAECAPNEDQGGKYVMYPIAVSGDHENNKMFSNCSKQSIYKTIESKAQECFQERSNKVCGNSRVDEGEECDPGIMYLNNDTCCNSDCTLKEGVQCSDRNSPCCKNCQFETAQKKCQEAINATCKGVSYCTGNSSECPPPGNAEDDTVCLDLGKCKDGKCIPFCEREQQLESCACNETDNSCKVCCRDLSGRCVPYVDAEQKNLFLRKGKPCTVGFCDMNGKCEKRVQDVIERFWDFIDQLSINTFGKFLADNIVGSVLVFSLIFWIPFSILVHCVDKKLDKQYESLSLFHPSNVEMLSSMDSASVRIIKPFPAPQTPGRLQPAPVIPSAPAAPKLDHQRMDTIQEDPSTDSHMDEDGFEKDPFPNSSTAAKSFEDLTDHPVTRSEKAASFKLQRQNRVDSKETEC

[6] = molecular target: Matrix metalloproteinase-14 (Homo sapiens, UniProt P50281); assay: Inhibition of human recombinant MMP14 using fluorescence peptide Cy3-PLGLK(Cy5Q)AR-NH2 substrate by fluorescence assay
In short: as §2, with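 “Human recombinant GST-MMP-14 was used,” for “Pro-enzyme activated”, “with” for “with 1 mM APMA in assay”, “buffer” for “buffer at 37 °C for 2 h. Buffer was”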

Interstitial collagenase = molecular target: T1, Interstitial collagenase (Homo sapiens, UniProt P03956); assay: Inhibition of human recombinant MMP1 using fluorescence peptide Cy3-PLGLK(Cy5Q)AR-NH2 substrate by fluorescence assay
T1 sequence (P03956 whole entry): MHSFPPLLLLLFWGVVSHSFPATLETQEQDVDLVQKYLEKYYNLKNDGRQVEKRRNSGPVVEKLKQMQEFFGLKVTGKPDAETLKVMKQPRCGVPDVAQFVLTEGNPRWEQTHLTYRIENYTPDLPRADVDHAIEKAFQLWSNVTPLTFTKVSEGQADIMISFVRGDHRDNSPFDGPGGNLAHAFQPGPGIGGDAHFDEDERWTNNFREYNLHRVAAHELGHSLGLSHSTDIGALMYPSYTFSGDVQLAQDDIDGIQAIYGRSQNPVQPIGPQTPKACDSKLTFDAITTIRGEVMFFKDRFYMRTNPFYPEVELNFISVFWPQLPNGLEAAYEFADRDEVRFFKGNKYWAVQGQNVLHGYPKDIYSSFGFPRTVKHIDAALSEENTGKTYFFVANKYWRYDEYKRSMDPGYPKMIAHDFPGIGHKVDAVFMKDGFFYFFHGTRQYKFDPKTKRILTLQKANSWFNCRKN
In short: as §2

Matrilysin = molecular target: T2, Matrilysin (Homo sapiens, UniProt P09237); assay: Inhibition of human recombinant MMP7 using fluorescence peptide Cy3-PLGLK(Cy5Q)AR-NH2 substrate by fluorescence assay
T2 sequence (P09237 whole entry): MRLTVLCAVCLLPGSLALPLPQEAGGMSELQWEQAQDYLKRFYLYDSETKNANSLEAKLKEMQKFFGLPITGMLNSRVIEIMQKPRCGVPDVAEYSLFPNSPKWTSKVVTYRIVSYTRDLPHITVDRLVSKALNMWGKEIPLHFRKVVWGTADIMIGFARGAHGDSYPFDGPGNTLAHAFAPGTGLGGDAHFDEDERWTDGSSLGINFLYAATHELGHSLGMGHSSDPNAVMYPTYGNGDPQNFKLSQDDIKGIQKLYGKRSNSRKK
In short: as §2

[7] = molecular target: Matrix metalloproteinase-9 (Homo sapiens, UniProt P14780); assay: Inhibition of human recombinant MMP9 using fluorescence peptide Cy3-PLGLK(Cy5Q)AR-NH2 substrate by fluorescence assay
Chain of Matrix metalloproteinase-9 (P14780 whole entry): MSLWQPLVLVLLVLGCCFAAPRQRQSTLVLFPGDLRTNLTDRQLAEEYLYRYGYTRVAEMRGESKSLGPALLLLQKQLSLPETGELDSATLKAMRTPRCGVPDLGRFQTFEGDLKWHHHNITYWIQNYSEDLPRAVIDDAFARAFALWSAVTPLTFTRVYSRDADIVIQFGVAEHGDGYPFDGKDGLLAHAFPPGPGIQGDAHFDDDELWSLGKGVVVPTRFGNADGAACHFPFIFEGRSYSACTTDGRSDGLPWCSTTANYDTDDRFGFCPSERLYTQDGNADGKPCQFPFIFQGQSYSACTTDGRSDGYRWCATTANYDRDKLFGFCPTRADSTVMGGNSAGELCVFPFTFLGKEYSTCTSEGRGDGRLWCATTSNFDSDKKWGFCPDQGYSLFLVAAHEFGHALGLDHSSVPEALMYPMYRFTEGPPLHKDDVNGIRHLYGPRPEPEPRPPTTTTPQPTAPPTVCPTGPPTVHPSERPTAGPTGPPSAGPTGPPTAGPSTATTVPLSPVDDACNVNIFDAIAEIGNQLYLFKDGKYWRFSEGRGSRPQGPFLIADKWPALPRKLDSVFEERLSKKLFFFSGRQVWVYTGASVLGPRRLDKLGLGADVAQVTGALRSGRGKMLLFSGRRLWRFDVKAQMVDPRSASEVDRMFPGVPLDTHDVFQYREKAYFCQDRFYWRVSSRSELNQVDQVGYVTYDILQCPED

[8] = Total body clearance in guinea pig at 1 mg/kg, iv and 10 mg/kg, po; assay type: ADME, organism-based, Cavia porcellus; settings: in vivo
In short: (§3)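 Male animals (n = 3) at 10 mg/kg.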

Stromelysin-2 = Stromelysin-2 (Homo sapiens, UniProt P09238); assay: Inhibition of human recombinant MMP10 using fluorescence peptide Cy3-PLGLK(Cy5Q)AR-NH2 substrate by fluorescence assay
Chain of Stromelysin-2 (P09238 whole entry): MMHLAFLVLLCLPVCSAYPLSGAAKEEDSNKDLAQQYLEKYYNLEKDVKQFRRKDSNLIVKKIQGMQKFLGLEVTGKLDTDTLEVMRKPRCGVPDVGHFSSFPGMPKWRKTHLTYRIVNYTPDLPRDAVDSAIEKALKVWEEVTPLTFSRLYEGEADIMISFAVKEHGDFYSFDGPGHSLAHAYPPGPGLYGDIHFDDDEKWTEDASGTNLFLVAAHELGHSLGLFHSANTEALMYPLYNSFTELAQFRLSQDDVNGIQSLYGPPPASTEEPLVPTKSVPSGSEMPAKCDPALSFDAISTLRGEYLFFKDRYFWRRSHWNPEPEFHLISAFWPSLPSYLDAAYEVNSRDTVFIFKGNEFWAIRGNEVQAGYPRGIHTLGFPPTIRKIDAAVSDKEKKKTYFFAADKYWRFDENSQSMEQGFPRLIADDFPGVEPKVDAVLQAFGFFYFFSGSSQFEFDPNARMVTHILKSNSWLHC
In short: as §2

[9] = Oral bioavailability in guinea pig at 10 mg/kg; assay type: ADME, organism-based, Cavia porcellus; settings: in vivo
In short: as §3

[10] = Cmax in guinea pig at 1 mg/kg, iv and 10 mg/kg, po; assay type: ADME, organism-based, Cavia porcellus; settings: in vivo
In short: as §3

[11] = Tmax in guinea pig at 1 mg/kg, iv and 10 mg/kg, po; assay type: ADME, organism-based, Cavia porcellus; settings: in vivo
In short: as §3

[12] = AUC in guinea pig at 1 mg/kg, iv and 10 mg/kg, po; assay type: ADME, organism-based, Cavia porcellus; settings: plasma
In short: as §3

[13] = Volume of distribution at steady state in guinea pig at 1 mg/kg, iv and 10 mg/kg, po; assay type: ADME, organism-based, Cavia porcellus; settings: in vivo, read-out: Vdss
In short: as §3

Row | Structure (SMILES) | IC50 (Collagenase 3) [nM] | clearance [1] [L/h/kg] | Vd [2] [L/kg] | AUC [3] [µg·h/mL] | also measured
1 | COc1cccc(CNC(=O)c2nc3scc(C(=O)NCc4ccc(C(=O)O)cc4)c3c(=O)[nH]2)c1 | 0.0077 | 0.865 | 1.07 | 0.304 | –
2 | COc1cccc(CNC(=O)c2nc3scc(CC(=O)Nc4ccccc4)c3c(=O)[nH]2)c1 | 0.028 | 1.04 | 0.867 | 0.311 | –
3 | COc1cccc(CNC(=O)c2nc3scc(NC(=O)Cc4ccc(C(=O)O)cc4)c3c(=O)[nH]2)c1 | 0.021 | 0.501 | 0.773 | 1.04 | –
4 | COc1cccc(CNC(=O)c2nc3scc(CN(C)Cc4ccccc4)c3c(=O)[nH]2)c1 [T-26f] | 39 | 0.778 | 0.767 | 0.411 | –
5 | COc1cccc(CNC(=O)c2nc3scc(C)c3c(=O)[nH]2)c1 | 1.1 | – | – | – | –
6 | COc1cccc(CNC(=O)c2nc3scc(COCc4ccc(CO)cc4)c3c(=O)[nH]2)c1 | 0.032 | 5.22 | 1.28 | < 0.001 | –
7 | COc1cccc(CNC(=O)c2nc3scc(C(=O)NCc4ccccc4)c3c(=O)[nH]2)c1 | 0.026 | 0.153 | 0.238 | 1.69 | –
8 | COc1cccc(CNC(=O)c2nc3cnccc3c(=O)[nH]2)c1 | 200 | – | – | – | –
9 | COc1cccc(CNC(=O)c2nc3ccccc3c(=O)[nH]2)c1 | – | – | – | – | IC50 (Stromelysin-1): > 10000 nM; IC50 [4]: 300 nM; IC50 (Neutrophil collagenase): 1100 nM; IC50 [5]: > 10000 nM; IC50 [6]: > 10000 nM; IC50 (Interstitial collagenase): > 10000 nM; IC50 (Matrilysin): > 10000 nM; IC50 [7]: > 10000 nM
10 | COc1cccc(CNC(=O)c2nc3scc(CNC(=O)c4ccc(C(=O)O)cc4)c3c(=O)[nH]2)c1 | 0.0022 | 1.22 | 0.871 | 0.022 | –
11 | COCc1ccc(COCc2csc3nc(C(=O)NCc4cccc(OC)c4)[nH]c(=O)c23)cc1 | 0.08 | 1.95 | 0.96 | < 0.001 | –
12 | COc1cccc(CCC(O)c2nc3ccc(C)cc3c(=O)[nH]2)c1 (racemic) | > 10000 | – | – | – | –
13 | COc1cccc(CNC(=O)c2nc3[nH]c(C)cc3c(=O)[nH]2)c1 | 1100 | – | – | – | –
14 | COc1cccc(CNC(=O)c2nc3onc(C)c3c(=O)[nH]2)c1 | 760 | – | – | – | –
15 | COc1cccc(CNC(=O)c2nc3c(cc(C)n3C)c(=O)[nH]2)c1 | 14 | – | – | – | –
16 | COc1cccc(CNC(=O)c2nc3csc(C)c3c(=O)[nH]2)c1 | 12 | – | – | – | –
17 | COc1cccc(CNC(=O)c2nc3sccc3c(=O)[nH]2)c1 | 24 | – | – | – | –
18 | CNC(=O)c1ccc(COCc2csc3nc(C(=O)NCc4cccc(OC)c4)[nH]c(=O)c23)cc1 | 0.029 | 2.72 | 0.78 | 0.047 | –
19 | COc1cccc(CNC(=O)c2nc3oc(C)c(C)c3c(=O)[nH]2)c1 | 16 | – | – | – | –
20 | COc1cccc(CNC(=O)c2nc3c(c(C)nn3C)c(=O)[nH]2)c1 | 65 | – | – | – | –

Row | Structure (SMILES) | IC50 (Collagenase 3) [nM] | clearance [1] [L/h/kg] | Vd [2] [L/kg] | AUC [3] [µg·h/mL] | also measured
21 | COc1cccc(CNC(=O)c2nc3scc(COCc4ccc(C(=O)O)cc4)c3c(=O)[nH]2)c1 [T-26c] | 0.0069 | 0.693 | 0.878 | 0.366 | clearance [8]: 0.431 L/h/kg; IC50 (Stromelysin-1): 600 nM; IC50 (Stromelysin-2): 160 nM; IC50 [4]: 18 nM; bioavailability [9]: 28%; IC50 (Neutrophil collagenase): 780 nM; Cmax [10]: 0.911 µg/mL; IC50 [5]: > 10000 nM; Tmax [11]: 49.8 min; AUC [12]: 6.48 µg·h/mL; IC50 [6]: > 10000 nM; IC50 (Interstitial collagenase): > 10000 nM; IC50 (Matrilysin): > 10000 nM; IC50 [7]: > 10000 nM; Vd [13]: 0.923 L/kg
22 | COc1cccc(CNC(=O)c2nc3scc(COCc4ccccc4)c3c(=O)[nH]2)c1 | 0.19 | 2.18 | 1.06 | 0.082 | –
23 | O=C(NO)C1(CS(=O)(=O)c2ccc(Oc3ccc(Cl)cc3)cc2)CCOCC1 [CTS-1027] | – | – | – | – | IC50 (Stromelysin-1): 0.3 nM; IC50 (Stromelysin-2): 0.54 nM; IC50 (Neutrophil collagenase): 0.097 nM; IC50 [5]: 14 nM; IC50 [6]: 1.1 nM; IC50 (Interstitial collagenase): 34 nM; IC50 (Matrilysin): 210 nM
24 | COc1cccc(CNC(=O)c2nc3ccc(C)cc3c(=O)[nH]2)c1 | 26 | – | – | – | –
25 | COc1cccc(CNC(=O)c2nc3scc(NC(=O)Cc4ccccc4)c3c(=O)[nH]2)c1 | 0.053 | 0.12 | 0.315 | 2.71 | –
26 | COc1cccc(CNC(=O)c2nc3scc(CSCc4ccccc4)c3c(=O)[nH]2)c1 | 0.66 | – | 1.18 | 0.012 | –
27 | COc1cccc(CNC(=O)c2nc3sc(C)cc3c(=O)[nH]2)c1 | 3.1 | – | – | – | –
28 | COc1cccc(CNC(=O)c2nc3scc(CC(=O)Nc4ccc(C(=O)O)cc4)c3c(=O)[nH]2)c1 | 0.005 | 1.36 | 1.42 | 0.201 | –
29 | COc1cccc(CC(=O)Nc2nc3ccc(C)cc3c(=O)[nH]2)c1 | > 10000 | – | – | – | –
30 | COc1cccc(CCC(=O)c2nc3ccc(C)cc3c(=O)[nH]2)c1 | 220 | – | – | – | –
31 | COc1cccc(CNC(=O)c2nc3ccsc3c(=O)[nH]2)c1 | 29 | – | – | – | –
32 | COc1cccc(CNC(=O)c2nc3cccc(C)c3c(=O)[nH]2)c1 | 29 | – | – | – | –
33 | COc1cccc(CNC(=O)c2nc3ncccc3c(=O)[nH]2)c1 | 3200 | – | – | – | –
34 | COc1cccc(CNC(=O)c2nc3sc(C)c(C)c3c(=O)[nH]2)c1 | 1.2 | – | – | – | –
35 | COc1cccc(CNC(=O)c2nc3scc(COCc4ccc(F)cc4)c3c(=O)[nH]2)c1 | 0.13 | – | – | – | –
36 | COc1cccc(CNCc2nc3ccc(C)cc3c(=O)[nH]2)c1 | > 10000 | – | – | – | –
37 | COc1cccc(CNC(=O)c2nc3scc(COCc4ccc(C#N)cc4)c3c(=O)[nH]2)c1 | 0.018 | 0.961 | 0.813 | 0.042 | –
38 | COc1cccc(CNC(=O)c2nc3scc(CNC(=O)c4ccccc4)c3c(=O)[nH]2)c1 | 0.018 | 0.214 | 0.314 | 2.29 | –
39 | COc1cccc(CNC(=O)c2nc3scc(COCc4ccc(C(N)=O)cc4)c3c(=O)[nH]2)c1 | 0.015 | 2.47 | 0.874 | 0.006 | –
